In PMC7114209 (Antiviral Research, 2008):

Experiments:
[1] = Cell growth and viability assay; assay type: cell-based; conditions: human, Raji cells, CC50, cytotoxic concentration that decreased cell viability to 50% of untreated cells, MTT, mean ± S.D. of three experiments
How it was run: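 Raji cells (latently EBV-infected, non-producer) kept at 4–6 × 10^5 cells/ml in RPMI 1640 with 10% FCS, penicillin and streptomycin. Cells were seeded in 96-well plates and exposed to a range of test compound concentrations for 3 days. MTT was then added for 6 h at 37 °C and solubilised in 0.04 M HCl–isopropanol. Absorbance was read at 595 nm against 655 nm. CC50 is relative to the no-drug control.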

[2] = tested on: EBV DNA in Raji cells; conditions: latently infected Raji cells, not superinfected; ref Lin, 2003; cited from earlier work
[3] = tested on: EBV DNA in P3HR-1 cells; conditions: ref Lin, 2003; cited from earlier work

For `CC1(C)[C@@H](O[C@H]2O[C@H](C(=O)O)[C@@H](O)[C@H](O)[C@H]2O[C@@H]2O[C@H](C(=O)O)[C@@H](O)[C@H](O)[C@H]2O)CC[C@]2(C)[C@H]3C(=O)C=C4[C@@H]5C[C@@](C)(C(=O)O)CC[C@]5(C)CC[C@@]4(C)[C@]3(C)CC[C@@H]12` [GL (18β-GL), Glycyrrhizic acid], which CC50 at 3 days [1] is on record?
Its CC50 at 3 days is 4.5 ± 0.16 mM.

And the “effect on EBV DNA” value [2]?
The value was “no effects”.

What about the “effect on EBV DNA” value [3] of the same compound?
Its value is “no effects”.
